Tests used:
[1] = Initial concentration in CD-1 mouse at 1 mg/kg, iv or 5 mg/kg, po administered as single dose; type: ADME, organism-based; details: in vivo
Method in brief: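 Female CD-1 mice, single dose. Oral formulation: 70% PEG300/30% (5% dextrose in water) at 0.5 mg/mL. Intravenous formulation: 5% DMSO/10% cremophor/85% water at 0.25 mg/mL. Parameters from non-compartmental analysis.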

[2] = tested on: Mus musculus; assay: Dose normalized AUC (0 to infinity) in CD-1 mouse at 5 mg/kg, po administered as single dose; type: ADME, organism-based; details: in vivo

- C0 [1]: 4.9 µM
- AUC/dose [2]: > 54.3 µM·h
SMILES: CCCNC(=O)N1[C@H](C#N)[C@H](c2ccc(-c3ccc(C(F)(F)F)c(C(F)(F)F)c3)cc2)[C@H]1CO

From ChEMBL document CHEMBL3992568, “Discovery of Antimalarial Azetidine-2-carbonitriles That Inhibit P. falciparum Dihydroorotate Dehydrogenase” (ACS Med Chem Lett, 2017)
